According to ChEMBL document CHEMBL4689842, “EUbOPEN Chemogenomics Library wave 1” (2021):
Several values for one entry are separate records, joined by “and”; a condition that tells them apart may be missing. Equal values may be shown once.

Assays:
Type in all cases: toxicity, cell-based
HEK-293T = assay: Incucyte cell viability with HEK293T; settings: human, 10 µM, compound concentration 10 uM; further: filed as whole numbers so only -1 and 0 and 1 occur
U2OS [1] = assay: Multiplex assay against U2OS; settings: human, 1 µM, compound concentration 1 uM
How it was run: (§1)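 Cells stained live at seeding with Hoechst33342, BioTracker Green Microtubule Cytoskeleton Dye, MitoTracker Red and Annexin V Alexa Fluor 680 were imaged on a CQ1 microscope at 37°C and 5% CO2 after compound addition. Their classification by CellPathfinder machine-learning gating ran from Hoechst high-intensity objects versus normal cells, to healthy, pyknosed or fragmented nuclei among normal cells, to mitotic or apoptotic among pyknosed cells. Tubulin, mitochondrial-mass and membrane-permeability phenotypes are per cents of healthy-nucleus cells.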

Fibroblast [2] = assay: Multiplex assay against human fibroblast; settings: 1 µM, compound concentration 1 uM; how it was run: as §1
Fibroblast [3] = assay: Incucyte cell viability with human fibroblast; settings: 10 µM, compound concentration 10 uM; further: filed as whole numbers so only -1 and 0 and 1 occur
U2OS [4] = assay: Incucyte cell viability with U2OS; settings: human, 10 µM, compound concentration 10 uM; further: filed as whole numbers so only -1 and 0 and 1 occur
[5] = 6 h, replicate number 1, timepoint 6 hours
[6] = 12 h, replicate number 1, timepoint 12 hours
[7] = 18 h, replicate number 1, timepoint 18 hours
[8] = 24 h, replicate number 1, timepoint 24 hours

## CS(=O)(=O)N1CCN(Cc2cc3nc(-c4cccc5[nH]ncc45)nc(N4CCOCC4)c3s2)CC1 [PICTILISIB]
HEK-293T; [5]
  Growth Rate: 0
HEK-293T; [6]
  Growth Rate: 0
HEK-293T; [7]
  Growth Rate: 0
HEK-293T; [8]
  Growth Rate: 0
U2OS [1]; 12 h, replicate 1
  Population Apoptotic (%): 69% and 53%
  Population Fragmented Nuclei (%): 22% and 12%
  Population Healthy Nuclei (%): 35% and 77%
  Population Hoechst High Intensity Objects (%): 4%
  Population Membrane Permeable-Phenotype (%): 47% and 40%
  Population Mitotic Cells (%): 30% and 46%
  Population Normal (%): 95% and 96%
  Population Tubulin-Different-Phenotype (%): 100% and 49%
  Total Cell Count: 150 and 194
U2OS [1]; 12 h, replicate 2
  Population Apoptotic (%): 74% and 45%
  Population Fragmented Nuclei (%): 13%
  Population Healthy Nuclei (%): 26% and 78%
  Population Hoechst High Intensity Objects (%): 24% and 14%
  Population Membrane Permeable-Phenotype (%): 55% and 27%
  Population Mitotic Cells (%): 25% and 54%
  Population Normal (%): 75% and 86%
  Total Cell Count: 91
U2OS [1]; 24 h, replicate 1
  Population Apoptotic (%): 91% and 73%
  Population Fragmented Nuclei (%): 16% and 11%
  Population Membrane Permeable-Phenotype (%): 84% and 29%
  Population Normal (%): 77% and 97%
  Total Cell Count: 190 and 175
U2OS [1]; 24 h, replicate 2
  Population Apoptotic (%): 94% and 86%
  Population Fragmented Nuclei (%): 21% and 13%
  Population Healthy Nuclei (%): 28% and 75%
  Population Hoechst High Intensity Objects (%): 23% and 10%
  Population Mitotic Cells (%): 5% and 13%
  Population Normal (%): 76% and 89%
  Total Cell Count: 159 and 98
Fibroblast [2]; 12 h, replicate 1
  Population Apoptotic (%): 64% and 41%
  Population Fragmented Nuclei (%): 35% and 14%
  Population Healthy Nuclei (%): 45% and 47%
  Population Membrane Permeable-Phenotype (%): 5% and 11%
  Population Mitochondria Different-Phenotype (%): 11% and 25%
  Population Mitotic Cells (%): 35% and 58%
  Population Normal (%): 83% and 50%
  Population Pyknosed Nuclei (%): 18% and 37%
  Total Cell Count: 234 and 214
Fibroblast [2]; 12 h, replicate 2
  Population Apoptotic (%): 80% and 35%
  Population Fragmented Nuclei (%): 72% and 48%
  Population Healthy Nuclei (%): 18% and 22%
  Population Hoechst High Intensity Objects (%): 38% and 35%
  Population Membrane Permeable-Phenotype (%): 18% and 9%
  Population Normal (%): 61% and 64%
  Total Cell Count: 94 and 76
Fibroblast [2]; 24 h, replicate 1
  Population Apoptotic (%): 65% and 68%
  Population Fragmented Nuclei (%): 38% and 24%
  Population Healthy Nuclei (%): 49% and 38%
  Population Hoechst High Intensity Objects (%): 21% and 44%
  Population Membrane Permeable-Phenotype (%): 4% and 2%
  Population Mitotic Cells (%): 34% and 31%
  Population Normal (%): 78% and 55%
  Total Cell Count: 258 and 181
Fibroblast [2]; 24 h, replicate 2
  Population Apoptotic (%): 80% and 73%
  Population Fragmented Nuclei (%): 63% and 56%
  Population Healthy Nuclei (%): 25% and 9%
  Population Hoechst High Intensity Objects (%): 36% and 43%
  Population Mitotic Cells (%): 20% and 26%
  Population Normal (%): 63% and 56%
  Population Tubulin-Different-Phenotype (%): 27% and 50%
  Total Cell Count: 69 and 78
Fibroblast [3]; 0 h, replicate number 2, timepoint 0 hours
  Growth Rate: 1
Fibroblast [3]; [5]
  Growth Rate: 0
Fibroblast [3]; [6]
  Growth Rate: 0
Fibroblast [3]; [7]
  Growth Rate: 0
Fibroblast [3]; [8]
  Growth Rate: 0
U2OS [4]; 0 h, replicate number 1, timepoint 0 hours
  Growth Rate: 0
U2OS [4]; [5]
  Growth Rate: 0
U2OS [4]; [6]
  Growth Rate: 0
U2OS [4]; [7]
  Growth Rate: 0
U2OS [4]; [8]
  Growth Rate: 0
